These results are taken from PMC11897355 (Nature Communications, 2025).

Numbering of substitutions follows the chain as printed. “Also recorded” adds a separate entry of the source.

One experiment concerns the target T1, wild-type GlyT1 (Homo sapiens, UniProt P48067).
T1 sequence (P48067 1-652 isoform P48067-3): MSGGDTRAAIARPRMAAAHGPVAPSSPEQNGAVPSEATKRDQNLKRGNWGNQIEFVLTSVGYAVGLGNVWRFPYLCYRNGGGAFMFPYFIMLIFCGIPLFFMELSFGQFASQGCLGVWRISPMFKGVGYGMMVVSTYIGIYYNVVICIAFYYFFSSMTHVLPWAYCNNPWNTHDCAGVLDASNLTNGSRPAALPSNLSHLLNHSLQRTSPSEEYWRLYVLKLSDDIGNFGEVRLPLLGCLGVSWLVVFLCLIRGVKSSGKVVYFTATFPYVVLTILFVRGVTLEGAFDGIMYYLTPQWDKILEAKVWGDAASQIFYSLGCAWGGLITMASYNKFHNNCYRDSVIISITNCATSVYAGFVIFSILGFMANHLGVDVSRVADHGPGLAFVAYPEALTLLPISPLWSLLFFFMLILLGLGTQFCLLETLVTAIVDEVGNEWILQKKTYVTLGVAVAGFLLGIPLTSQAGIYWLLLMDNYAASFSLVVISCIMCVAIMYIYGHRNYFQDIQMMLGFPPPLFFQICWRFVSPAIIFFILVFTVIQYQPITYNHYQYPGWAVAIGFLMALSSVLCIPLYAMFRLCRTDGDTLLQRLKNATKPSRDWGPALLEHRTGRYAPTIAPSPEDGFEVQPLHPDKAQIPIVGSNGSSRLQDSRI
The experiment is described as follows: [3H]glycine uptake inhibition assay, wild-type GlyT1 in HEK-293F cells. The following applies: IC50, [3H]glycine uptake. Type of experiment: cell-based. The procedure, abridged:
(§1)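 HEK-293F cells (2.5 × 10^6/mL) infected with baculovirus carrying wild-type or sequence-verified mutant human GlyT1. Cells collected after 15 h and washed in HEPES-Tris pH 7.4 uptake buffer, then preincubated 10 min with graded inhibitor. Uptake ran 1 min at 25 °C with 25 μM [3H]glycine/unlabeled glycine (1:2500). Two cold washes, lysis in 1% Triton X-100, scintillation counting. Uptake normalized to untreated cells. Three independent experiments in triplicate; IC50 fitted to mean data.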

The target in a further experiment is T2, G319S GlyT1 mutant (Homo sapiens, UniProt P48067, G373S).
T2 sequence (P48067 1-652 isoform P48067-3 G319S): T1 sequence (P48067 1-652 isoform P48067-3) with G319S
The experiment is described as follows: [3H]glycine uptake inhibition assay, GlyT1 G319S mutant. Type of experiment: cell-based. The essentials:
as §1

A further experiment concerns the target T3, L422T GlyT1 mutant (Homo sapiens, UniProt P48067, L476T).
T3 sequence (P48067 1-652 isoform P48067-3 L422T): T1 sequence (P48067 1-652 isoform P48067-3) with L422T
The experiment is described as follows: [3H]glycine uptake inhibition assay, GlyT1 L422T mutant. Type of experiment: cell-based. The procedure, abridged: as §1

The subject of another experiment is GlyT1. The settings on record: rat primary neurons; cited from earlier work.
A further experiment relates to HEK-293F cells. The experiment is described as follows: Cholesterol quantification after MβCD or wsCHOL treatment. Type of experiment: cell-based, human.
The target of experiment [1] is T4, WT GlyT1 (Homo sapiens, UniProt P48067).
T4 sequence (P48067 1-652 isoform P48067-3): T1 sequence (P48067 1-652 isoform P48067-3)
The experiment is described as follows: [3H]glycine kinetic uptake assay, WT GlyT1. Type of experiment: cell-based.

In experiment [2] the test system is WT GlyT1. Put plainly: Cell surface biotinylation and immunoblot. Type of experiment: cell-based, human. The settings on record: 2.5 mg/mL and 3.5 mg/mL MβCD.
The target in experiment [3] is T5, wild-type GlyT2 (Homo sapiens, UniProt Q9Y345).
T5 sequence (Q9Y345 1-797): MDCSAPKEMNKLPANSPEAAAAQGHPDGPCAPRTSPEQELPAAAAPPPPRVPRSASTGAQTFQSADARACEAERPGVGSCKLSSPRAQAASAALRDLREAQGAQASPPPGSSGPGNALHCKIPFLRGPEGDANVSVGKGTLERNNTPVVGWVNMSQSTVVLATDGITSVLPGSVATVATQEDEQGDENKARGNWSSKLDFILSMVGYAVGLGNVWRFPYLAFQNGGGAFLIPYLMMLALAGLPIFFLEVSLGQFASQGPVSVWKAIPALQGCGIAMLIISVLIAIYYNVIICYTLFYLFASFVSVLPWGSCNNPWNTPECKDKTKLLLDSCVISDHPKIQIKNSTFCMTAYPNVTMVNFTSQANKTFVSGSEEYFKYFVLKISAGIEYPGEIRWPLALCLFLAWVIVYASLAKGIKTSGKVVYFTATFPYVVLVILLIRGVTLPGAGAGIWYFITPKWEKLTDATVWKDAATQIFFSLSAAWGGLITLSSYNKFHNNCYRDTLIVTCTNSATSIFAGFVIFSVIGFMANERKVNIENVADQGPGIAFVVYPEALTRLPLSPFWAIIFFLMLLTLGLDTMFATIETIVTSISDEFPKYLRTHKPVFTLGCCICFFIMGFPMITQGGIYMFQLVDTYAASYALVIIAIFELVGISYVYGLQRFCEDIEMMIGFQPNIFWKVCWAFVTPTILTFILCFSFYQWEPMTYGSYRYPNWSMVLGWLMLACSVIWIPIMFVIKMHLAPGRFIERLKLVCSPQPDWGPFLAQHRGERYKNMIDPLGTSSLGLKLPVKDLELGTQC
The experiment is described as follows: [3H]glycine uptake inhibition assay, wild-type GlyT2. Type of experiment: cell-based.

Another experiment addresses T6, S479G GlyT2 mutant (Homo sapiens, UniProt Q9Y345, S479G).
T6 sequence (Q9Y345 1-797 S479G): T5 sequence (Q9Y345 1-797) with S479G
The experiment is described as follows: [3H]glycine uptake inhibition assay, GlyT2 S479G mutant. Type of experiment: cell-based.

The target of experiment [4] is T5, wild-type GlyT2. The following applies: cited from earlier work.

On to `C[C@@H](Oc1ccc(S(C)(=O)=O)cc1C(=O)N1C[C@@H]2C[C@]2(c2cc(C(F)(F)F)on2)C1)C(F)(F)F` [iclepertin], for which the IC50 on wild-type GlyT1 (wild-type GlyT1) is 0.162 ± 0.0196 µM; at L422T GlyT1 mutant it was 5.25 ± 0.33 µM; in the experiment with GlyT1, 0.0052 ± 0.0012 µM. The “inhibition of G319S mutant” value on G319S GlyT1 mutant is “not inhibited; also recorded: no visible inhibition effect”.

As to Methyl-β-cyclodextrin [MβCD], the “decrease of cholesterol content on the membrane” value in the experiment on HEK-293F cells (2.5 mg/mL MβCD) is 10%; with HEK-293F cells (3.5 mg/mL MβCD), 20%. Further, the “reduction of Vmax compared to WT GlyT1” value was “about 19.6%” at WT GlyT1 [1] (2.5 mg/mL MβCD) and approximately 26.7% on WT GlyT1 [1] (3.5 mg/mL MβCD). Besides, the “effect on Km values” on WT GlyT1 [1] (2.5 and 3.5 mg/mL MβCD) is recorded as “remained relatively unaffected”. In addition, the “effect on surface expression of GlyT1” value in the experiment with WT GlyT1 [2] was “without altering the surface expression”.

Compound `CNCC(=O)O` [sarcosine, N-methyl glycine] registered an IC50 at wild-type GlyT1 (wild-type GlyT1, mean ± S.E.M.) of 96.8 ± 13.7 µM. Also, on G319S GlyT1 mutant, the IC50 came out at 18600 ± 1550 µM and the “reduction of inhibitory potency on G319S compared to WT GlyT1” value is on record as ~ 200 fold. Also, the “sensitivity of WT GlyT2 to inhibition” value at wild-type GlyT2 [3] is “not sensitive”. Also, the “susceptibility of S479G GlyT2 to inhibition” value at S479G GlyT2 mutant was “susceptibility similar to that of WT GlyT1”. Also, the “inhibition of GlyT1 versus GlyT2” value at wild-type GlyT2 [4] was “can inhibit GlyT1 but not GlyT2”.

For the compound `NCC(=O)O` [glycine], the Km at WT GlyT1 [1] (WT GlyT1, untreated cells) stood at 126 µM.
